Results taken from ChEMBL document CHEMBL4138137, “Discovery of Novel 5-(Piperazine-1-carbonyl)pyridin-2(1H)-one Derivatives as Orally eIF4A3-Selective Inhibitors” (ACS Med Chem Lett, 2017).
Converted amounts (≈) assume the structure as drawn.

Columns and labels:
[1] = molecular target: Eukaryotic initiation factor 4A-III (Homo sapiens, UniProt P38919); experiment: Inhibition of MLN51-induced full length recombinant human N-terminal His6/SUMO-tagged eIF4A3 RNA dependent ATPase activity expressed in Escherichia coli BL21(DE3) using single stranded poly(U) RNA as substrate after 30 mins by ADP-Glo luminescence assay
Summary of the method: (§1)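 IC50 reported as the mean of duplicate experiments with 95% confidence intervals.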

[2] = Solubility of the compound at pH 6.8; format: physicochemical; settings: buffer
Summary of the method: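 Solubility measured at pH 6.8.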

[3] = Metabolic stability in mouse microsomes; format: ADME, Microsome; settings: read-out: Stability
Summary of the method: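 Metabolic stability measured in mouse liver microsomes, expressed in μL/min/mg.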

[4] = AUC (0 to 8 hrs) in ICR mouse at 1 mg/kg, po administered as cassette dose; format: ADME, organism-based; set-up: dose 1 mg/kg, time < 8 hr, route oral; settings: in vivo
Summary of the method: (§2)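 Cassette PK in male ICR mice, n = 3; dosed i.v. at 0.1 mg/kg and p.o. at 1 mg/kg. AUC taken over 0 to 8 h after oral dosing; bioavailability derived from the oral and i.v. exposures.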

[5] = Oral bioavailability in ICR mouse at 1 mg/kg administered as cassette dose; format: ADME, organism-based; settings: in vivo; summary of the method: as §2
[6] = molecular target: MDR1 (ABCB1, P-glycoprotein) (Homo sapiens, UniProt P08183); experiment: Substrate activity at MDR1 (unknown origin) assessed as efflux ratio of permeability; format: ADME; settings: not told
Summary of the method: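 Efflux ratio measured in vitro in an MDR1-overexpressing cell line.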

HCT-116 [7] = experiment: Growth inhibition of human HCT116 cells after 3 days by CellTiter-Glo luminescence assay; format: functional; settings: HCT-116, 72 h
Summary of the method: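 HCT-116 cells exposed to compound for 72 h; growth read as intracellular ATP amount. GI50 derived by curve fitting. Data representative of three independent experiments.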

[8] = molecular target: Eukaryotic initiation factor 4A-I (Homo sapiens, UniProt P60842); experiment: Inhibition of eIF4G-induced full length recombinant human N-terminal His6/SUMO-tagged eIF4A1 RNA dependent ATPase activity expressed in Escherichia coli BL21(DE3) using single stranded poly(U) RNA as substrate after 40 mins by ADP-Glo luminescence assay; summary of the method: as §1
[9] = molecular target: Eukaryotic initiation factor 4A-II (Homo sapiens, UniProt Q14240); experiment: Inhibition of eIF4G-induced full length recombinant human N-terminal His6/SUMO-tagged eIF4A2 RNA dependent ATPase activity using single stranded poly(U) RNA as substrate after 40 mins by ADP-Glo luminescence assay; summary of the method: as §1
[10] = molecular target: U5 small nuclear ribonucleoprotein 200 kDa helicase (Homo sapiens, UniProt O75643); experiment: Inhibition of human recombinant N-terminal full length His-tagged BRR2 RNA dependent ATPase activity expressed in baculovirus infected Sf9 insect cells using single stranded poly(U) RNA as substrate after 30 mins by ADP-Glo luminescence assay; summary of the method: as §1
[11] = molecular target: T1, ATP-dependent RNA helicase DHX29 (Homo sapiens, UniProt Q7Z478); experiment: Inhibition of human recombinant N-terminal full length FLAG-His-tagged DHX29 RNA dependent ATPase activity expressed in baculovirus infected Sf9 insect cells using single stranded poly(U) RNA as substrate after 30 mins by ADP-Glo luminescence assay; summary of the method: as §1
T1 sequence (Q7Z478 whole entry): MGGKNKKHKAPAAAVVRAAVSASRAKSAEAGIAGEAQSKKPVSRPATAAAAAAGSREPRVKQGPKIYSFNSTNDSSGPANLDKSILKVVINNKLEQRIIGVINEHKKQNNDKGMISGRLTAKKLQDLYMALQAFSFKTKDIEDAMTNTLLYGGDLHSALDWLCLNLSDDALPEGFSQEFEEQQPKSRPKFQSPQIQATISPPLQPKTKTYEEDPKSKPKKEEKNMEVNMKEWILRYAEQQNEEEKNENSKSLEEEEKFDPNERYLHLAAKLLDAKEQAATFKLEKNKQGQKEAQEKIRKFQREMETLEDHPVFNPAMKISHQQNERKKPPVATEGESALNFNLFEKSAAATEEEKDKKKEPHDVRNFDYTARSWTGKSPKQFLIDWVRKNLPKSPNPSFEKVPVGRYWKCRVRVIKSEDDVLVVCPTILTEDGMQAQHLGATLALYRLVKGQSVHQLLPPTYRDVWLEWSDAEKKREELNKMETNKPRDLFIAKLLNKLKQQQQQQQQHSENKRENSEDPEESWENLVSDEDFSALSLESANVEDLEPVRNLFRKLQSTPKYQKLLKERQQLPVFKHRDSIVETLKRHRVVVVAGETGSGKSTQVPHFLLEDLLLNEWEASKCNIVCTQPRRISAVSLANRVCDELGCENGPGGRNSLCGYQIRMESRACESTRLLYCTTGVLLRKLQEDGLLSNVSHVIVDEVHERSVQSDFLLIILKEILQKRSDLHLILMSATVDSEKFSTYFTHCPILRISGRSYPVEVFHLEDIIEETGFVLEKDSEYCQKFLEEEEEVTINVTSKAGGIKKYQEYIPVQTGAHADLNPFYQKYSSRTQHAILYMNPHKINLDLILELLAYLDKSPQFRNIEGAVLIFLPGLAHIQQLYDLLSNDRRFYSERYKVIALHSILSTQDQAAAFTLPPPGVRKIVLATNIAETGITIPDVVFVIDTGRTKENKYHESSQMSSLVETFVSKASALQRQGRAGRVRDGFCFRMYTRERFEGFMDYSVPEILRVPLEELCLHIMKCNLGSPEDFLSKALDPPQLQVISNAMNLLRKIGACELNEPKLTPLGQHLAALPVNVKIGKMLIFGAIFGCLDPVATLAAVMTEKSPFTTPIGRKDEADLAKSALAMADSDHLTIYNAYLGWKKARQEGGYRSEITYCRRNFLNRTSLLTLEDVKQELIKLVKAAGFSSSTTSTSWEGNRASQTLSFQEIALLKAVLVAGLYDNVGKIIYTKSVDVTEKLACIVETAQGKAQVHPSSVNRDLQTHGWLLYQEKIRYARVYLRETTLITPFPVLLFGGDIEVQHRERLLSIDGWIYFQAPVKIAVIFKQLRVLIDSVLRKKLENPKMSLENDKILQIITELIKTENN

Homo sapiens [12] = species: Homo sapiens; experiment: Inhibition of NMD in human HCT116 cells assessed as upregulation of SC35 1.6 kb mRNA expression level at 1 uM after 6 hrs by qPCR analysis relative to control; format: cell-based
Summary of the method: (§3)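 HCT-116 colorectal carcinoma cells treated for 6 h at 1, 3 or 10 μM. SC35 1.6 kb mRNA level expressed as fold change relative to control. Data representative of three independent experiments.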

Homo sapiens [13] = species: Homo sapiens; experiment: Inhibition of NMD in human HCT116 cells assessed as upregulation of SC35 1.6 kb mRNA expression level at 3 uM after 6 hrs by qPCR analysis relative to control; format: cell-based; summary of the method: as §3
Homo sapiens [14] = species: Homo sapiens; experiment: Inhibition of NMD in human HCT116 cells assessed as upregulation of SC35 1.6 kb mRNA expression level at 10 uM after 6 hrs by qPCR analysis relative to control; format: cell-based; summary of the method: as §3
Mus musculus [15] = experiment: In vivo inhibition of NMD in BALB/cA Jc1 nude mouse xenografted with human HCT116 cells assessed as upregulation of SC35 1.6 kb mRNA expression level in tumor at 100 mg/kg, po administered as single dose measured after 4 hrs by qPCR analysis relative to control; format: functional
Summary of the method: (§4)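 HCT-116 xenograft mice given a single oral dose of 100 mg/kg in a solubilizing formulation. Tumour SC35 1.6 kb mRNA expression measured at 4, 8 and 24 h after dosing.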

Mus musculus [16] = experiment: In vivo inhibition of NMD in BALB/cA Jc1 nude mouse xenografted with human HCT116 cells assessed as upregulation of SC35 1.6 kb mRNA expression level in tumor at 100 mg/kg, po administered as single dose measured after 8 hrs by qPCR analysis relative to control; format: functional; summary of the method: as §4
Mus musculus [17] = experiment: In vivo inhibition of NMD in BALB/cA Jc1 nude mouse xenografted with human HCT116 cells assessed as upregulation of SC35 1.6 kb mRNA expression level in tumor at 100 mg/kg, po administered as single dose measured after 24 hrs by qPCR analysis relative to control; format: functional; summary of the method: as §4
HCT-116 [18] = experiment: Antitumor activity against human HCT116 cells xenografted in BALB/cA Jc1 nude mouse assessed as reduction in tumor volume at 100 mg/kg, po bid administered for 14 days measured twice per week relative to control; format: functional
Summary of the method: (§5)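 HCT-116 xenograft mice dosed orally at 100 mg/kg twice daily for 14 days in a solubilizing formulation. Efficacy expressed as T/C versus a vehicle group, with Dunnett's test; body weight change monitored over the study.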

Mus musculus [19] = experiment: Toxicity in BALB/cA Jc1 nude mouse xenografted with human HCT116 cells assessed as reduction in body weight at 100 mg/kg, po bid administered for 14 days measured twice per week; format: organism-based; set-up: scale not given: the % may be the effect or the level left; settings: in vivo, 336 h; summary of the method: as §5

Sequence of Eukaryotic initiation factor 4A-III (P38919 whole entry): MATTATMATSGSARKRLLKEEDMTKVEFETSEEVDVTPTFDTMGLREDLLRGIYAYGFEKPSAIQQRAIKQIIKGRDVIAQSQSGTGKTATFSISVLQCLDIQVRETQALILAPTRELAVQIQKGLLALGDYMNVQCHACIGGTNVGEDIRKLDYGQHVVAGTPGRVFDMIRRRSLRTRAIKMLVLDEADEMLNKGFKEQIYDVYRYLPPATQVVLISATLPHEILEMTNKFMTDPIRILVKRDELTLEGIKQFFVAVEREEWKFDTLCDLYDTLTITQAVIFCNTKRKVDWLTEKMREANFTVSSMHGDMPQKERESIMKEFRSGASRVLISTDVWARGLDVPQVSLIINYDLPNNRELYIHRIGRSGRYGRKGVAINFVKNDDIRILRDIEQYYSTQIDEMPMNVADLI
Sequence of MDR1 (ABCB1, P-glycoprotein) (P08183 whole entry): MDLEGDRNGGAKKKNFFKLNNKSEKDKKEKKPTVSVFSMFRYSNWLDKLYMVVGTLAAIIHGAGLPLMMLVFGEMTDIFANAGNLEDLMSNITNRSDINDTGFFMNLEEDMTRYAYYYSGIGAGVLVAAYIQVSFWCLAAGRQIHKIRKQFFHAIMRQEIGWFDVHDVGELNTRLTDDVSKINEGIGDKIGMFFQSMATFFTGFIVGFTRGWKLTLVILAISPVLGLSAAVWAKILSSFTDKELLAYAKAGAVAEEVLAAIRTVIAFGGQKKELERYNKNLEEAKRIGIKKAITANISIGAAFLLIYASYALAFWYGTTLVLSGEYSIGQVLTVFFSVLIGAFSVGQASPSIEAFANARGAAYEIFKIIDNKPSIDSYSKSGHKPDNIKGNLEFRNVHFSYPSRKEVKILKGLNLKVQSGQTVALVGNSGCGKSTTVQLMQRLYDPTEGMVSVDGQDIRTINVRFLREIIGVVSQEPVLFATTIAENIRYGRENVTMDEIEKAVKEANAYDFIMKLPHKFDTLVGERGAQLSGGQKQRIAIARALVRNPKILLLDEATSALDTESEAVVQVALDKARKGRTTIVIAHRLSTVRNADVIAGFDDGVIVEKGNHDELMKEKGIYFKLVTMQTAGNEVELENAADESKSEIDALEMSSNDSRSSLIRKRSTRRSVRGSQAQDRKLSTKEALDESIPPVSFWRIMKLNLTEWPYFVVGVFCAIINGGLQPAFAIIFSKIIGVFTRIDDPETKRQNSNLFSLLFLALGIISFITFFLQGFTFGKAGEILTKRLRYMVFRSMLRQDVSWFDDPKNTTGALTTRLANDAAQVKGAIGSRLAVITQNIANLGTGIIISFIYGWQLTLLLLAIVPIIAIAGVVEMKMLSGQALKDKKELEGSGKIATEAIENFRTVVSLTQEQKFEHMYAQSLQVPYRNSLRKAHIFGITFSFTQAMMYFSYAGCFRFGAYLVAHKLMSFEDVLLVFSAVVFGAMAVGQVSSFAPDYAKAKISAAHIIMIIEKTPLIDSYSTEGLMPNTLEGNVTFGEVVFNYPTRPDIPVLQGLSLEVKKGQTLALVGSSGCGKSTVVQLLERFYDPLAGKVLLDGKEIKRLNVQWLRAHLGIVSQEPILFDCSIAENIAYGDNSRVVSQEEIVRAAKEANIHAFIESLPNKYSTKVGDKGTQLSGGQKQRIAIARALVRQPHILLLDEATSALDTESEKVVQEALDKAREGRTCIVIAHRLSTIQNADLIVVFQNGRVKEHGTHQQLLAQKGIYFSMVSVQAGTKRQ
Sequence of U5 small nuclear ribonucleoprotein 200 kDa helicase (O75643 whole entry): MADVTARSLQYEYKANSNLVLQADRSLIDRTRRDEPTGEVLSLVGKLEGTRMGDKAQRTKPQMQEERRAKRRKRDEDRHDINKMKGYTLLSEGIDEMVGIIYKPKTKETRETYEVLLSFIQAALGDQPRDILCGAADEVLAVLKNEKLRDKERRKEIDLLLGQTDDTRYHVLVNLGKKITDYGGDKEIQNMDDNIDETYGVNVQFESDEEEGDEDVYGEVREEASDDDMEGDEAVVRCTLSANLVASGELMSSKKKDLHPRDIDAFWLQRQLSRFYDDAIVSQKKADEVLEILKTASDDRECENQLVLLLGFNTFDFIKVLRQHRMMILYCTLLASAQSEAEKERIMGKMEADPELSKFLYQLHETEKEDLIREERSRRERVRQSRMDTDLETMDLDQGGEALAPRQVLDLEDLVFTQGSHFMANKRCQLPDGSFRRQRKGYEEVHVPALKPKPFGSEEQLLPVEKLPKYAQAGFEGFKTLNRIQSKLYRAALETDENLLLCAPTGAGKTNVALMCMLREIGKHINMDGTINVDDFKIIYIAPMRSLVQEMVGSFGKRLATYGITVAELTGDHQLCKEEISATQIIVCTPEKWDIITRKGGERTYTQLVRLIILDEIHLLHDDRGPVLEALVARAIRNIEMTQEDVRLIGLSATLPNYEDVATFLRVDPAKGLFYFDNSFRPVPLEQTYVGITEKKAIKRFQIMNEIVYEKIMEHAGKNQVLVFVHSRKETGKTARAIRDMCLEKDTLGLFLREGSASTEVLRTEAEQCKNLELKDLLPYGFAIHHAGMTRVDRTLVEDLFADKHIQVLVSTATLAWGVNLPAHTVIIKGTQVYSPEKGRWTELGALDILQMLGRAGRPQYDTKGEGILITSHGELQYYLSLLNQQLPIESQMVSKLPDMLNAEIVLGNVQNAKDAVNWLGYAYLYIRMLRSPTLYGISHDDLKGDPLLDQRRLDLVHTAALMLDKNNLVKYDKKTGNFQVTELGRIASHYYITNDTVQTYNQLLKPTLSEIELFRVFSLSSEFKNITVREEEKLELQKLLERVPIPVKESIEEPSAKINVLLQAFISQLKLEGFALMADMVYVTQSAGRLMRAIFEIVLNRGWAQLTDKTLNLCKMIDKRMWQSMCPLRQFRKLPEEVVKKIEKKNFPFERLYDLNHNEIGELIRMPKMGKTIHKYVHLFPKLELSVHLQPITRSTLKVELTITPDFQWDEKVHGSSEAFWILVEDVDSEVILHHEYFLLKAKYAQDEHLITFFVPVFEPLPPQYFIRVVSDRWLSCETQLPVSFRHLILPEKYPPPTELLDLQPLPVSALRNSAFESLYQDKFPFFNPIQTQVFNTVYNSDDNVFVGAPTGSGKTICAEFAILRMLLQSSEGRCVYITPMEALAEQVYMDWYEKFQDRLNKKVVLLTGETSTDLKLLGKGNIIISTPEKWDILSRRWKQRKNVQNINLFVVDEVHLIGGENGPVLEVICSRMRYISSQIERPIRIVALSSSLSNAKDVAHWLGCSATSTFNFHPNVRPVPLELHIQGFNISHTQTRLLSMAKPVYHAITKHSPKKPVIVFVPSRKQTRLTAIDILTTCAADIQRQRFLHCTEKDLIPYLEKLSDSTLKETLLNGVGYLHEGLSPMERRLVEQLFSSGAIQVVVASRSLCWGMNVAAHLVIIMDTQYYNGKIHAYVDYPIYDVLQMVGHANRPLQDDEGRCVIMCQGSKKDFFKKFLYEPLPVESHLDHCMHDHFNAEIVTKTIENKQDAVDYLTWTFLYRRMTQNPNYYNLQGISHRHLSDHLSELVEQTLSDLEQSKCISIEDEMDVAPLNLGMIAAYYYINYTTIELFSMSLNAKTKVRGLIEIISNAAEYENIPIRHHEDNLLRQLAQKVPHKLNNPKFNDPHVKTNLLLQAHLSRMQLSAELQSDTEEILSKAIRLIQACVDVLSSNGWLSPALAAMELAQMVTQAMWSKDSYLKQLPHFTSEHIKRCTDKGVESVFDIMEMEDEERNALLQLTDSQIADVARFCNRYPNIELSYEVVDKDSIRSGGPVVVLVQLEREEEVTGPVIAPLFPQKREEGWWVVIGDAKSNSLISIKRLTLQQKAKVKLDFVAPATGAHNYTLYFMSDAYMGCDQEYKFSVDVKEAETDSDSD
Sequence of Eukaryotic initiation factor 4A-I (P60842 whole entry): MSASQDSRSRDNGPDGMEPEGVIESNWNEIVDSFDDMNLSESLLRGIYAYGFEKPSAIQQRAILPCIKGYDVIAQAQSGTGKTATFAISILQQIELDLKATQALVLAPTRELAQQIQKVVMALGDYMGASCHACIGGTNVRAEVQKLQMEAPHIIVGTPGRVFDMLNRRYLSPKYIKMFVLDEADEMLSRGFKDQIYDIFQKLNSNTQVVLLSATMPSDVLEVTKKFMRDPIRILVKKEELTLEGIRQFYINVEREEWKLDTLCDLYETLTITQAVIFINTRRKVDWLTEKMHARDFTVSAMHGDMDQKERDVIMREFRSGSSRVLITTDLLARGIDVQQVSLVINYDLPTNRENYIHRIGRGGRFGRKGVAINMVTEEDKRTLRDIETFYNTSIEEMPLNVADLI
Sequence of Eukaryotic initiation factor 4A-II (Q14240 whole entry): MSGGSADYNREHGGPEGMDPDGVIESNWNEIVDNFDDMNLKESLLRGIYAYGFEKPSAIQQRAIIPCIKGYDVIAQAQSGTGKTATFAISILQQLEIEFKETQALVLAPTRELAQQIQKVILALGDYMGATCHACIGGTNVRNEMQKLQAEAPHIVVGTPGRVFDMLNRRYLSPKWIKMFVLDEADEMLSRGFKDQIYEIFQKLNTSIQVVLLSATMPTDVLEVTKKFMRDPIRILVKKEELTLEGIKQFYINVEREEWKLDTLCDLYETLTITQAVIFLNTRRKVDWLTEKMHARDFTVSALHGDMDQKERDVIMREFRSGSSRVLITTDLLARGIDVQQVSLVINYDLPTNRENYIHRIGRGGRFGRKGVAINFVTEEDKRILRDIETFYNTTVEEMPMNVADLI

## O=C(c1cnn2cc(Br)ccc12)N1CCN(C(=O)c2ccc(Br)cn2)[C@@H](c2ccc(Cl)cc2)C1
[1]
  IC50: 280 nM
[2]
  solubility: 3.8 µg/mL (≈ 6.29 µM)
[3]
  microsomal CLint: 207 µL/min/mg
[4]
  AUC(0-t) at 8 h: 55.9 ng·h/mL
[5]
  bioavailability: 11.4%

## N#Cc1cccc(-c2cc(C(=O)N3CCN(C(=O)c4ccc(Br)cn4)[C@@H](c4ccc(Cl)cc4)C3)c[nH]c2=O)c1
[1]
  IC50: 50 nM
[2]
  solubility: 2.4 µg/mL (≈ 3.98 µM)
[3]
  microsomal CLint: 113 µL/min/mg
[6]
  efflux ratio: 35

## O=C(c1c[nH]c(=O)c2ccccc12)N1CCN(C(=O)c2ccc(Br)cc2)[C@@H](c2ccc(Cl)cc2)C1
[1]
  IC50: 290 nM
[2]
  solubility: 11 µg/mL (≈ 20 µM)
[3]
  microsomal CLint: 16 µL/min/mg
[4]
  AUC(0-t) at 8 h: 97.3 ng·h/mL
[5]
  bioavailability: 9.6%

## N#Cc1cccc(-c2cc(C(=O)N3CCN(C(=O)c4ccc(Cl)cc4)C(c4ccc(Cl)cc4)C3)c[nH]c2=O)c1 (configuration not stated)
[1]
  IC50: 190 nM

## O=C(c1cncc2ccccc12)N1CCN(C(=O)c2ccc(Br)cc2)[C@@H](c2ccc(Cl)cc2)C1
[1]
  IC50: 1600 nM
[2]
  solubility: 5.1 µg/mL (≈ 9.54 µM)
[3]
  microsomal CLint: 202 µL/min/mg
[4]
  AUC(0-t) at 8 h: 1.5 ng·h/mL
[5]
  bioavailability: 0.4%

## CS(=O)(=O)c1cccc(-c2cc(C(=O)N3CCN(C(=O)c4ccc(Cl)cc4)C(c4ccc(Cl)cc4)C3)c[nH]c2=O)c1 (configuration not stated)
[1]
  IC50: 490 nM

## O=C(c1cnn2cc(Br)ccc12)N1CCN(C(=O)c2ccc(Br)cc2)[C@@H](c2ccc(Cl)cc2)C1
[2]
  solubility: 0.46 µg/mL (≈ 0.763 µM)
[3]
  microsomal CLint: 227 µL/min/mg
[4]
  AUC(0-t) at 8 h: 9 ng·h/mL
[5]
  bioavailability: 5.7%
HCT-116 [7]
  GI50: 3060 nM
[6]
  efflux ratio: 0.9

## O=C(c1ccnc2ccccc12)N1CCN(C(=O)c2ccc(Br)cc2)[C@@H](c2ccc(Cl)cc2)C1
[1]
  IC50: 2700 nM
[2]
  solubility: 3.2 µg/mL (≈ 5.98 µM)
[3]
  microsomal CLint: 143 µL/min/mg
[4]
  AUC(0-t) at 8 h: 129 ng·h/mL
[5]
  bioavailability: 19.7%

## O=C(c1c[nH]c(=O)c(-c2ccccc2)c1)N1CCN(C(=O)c2ccc(Cl)cc2)C(c2ccc(Cl)cc2)C1 (configuration not stated)
[1]
  IC50: 410 nM

## Cn1cc(C(=O)N2CCN(C(=O)c3ccc(Br)cn3)[C@@H](c3ccc(Cl)cc3)C2)cc(-c2cccc(C#N)c2)c1=O
[8]
  IC50: > 100000 nM
[1]
  IC50: 100 nM
[2]
  solubility: 12 µg/mL (≈ 19.5 µM)
[3]
  microsomal CLint: 6 µL/min/mg
[4]
  AUC(0-t) at 8 h: 147 ng·h/mL
[5]
  bioavailability: 16.1%
[9]
  IC50: > 100000 nM
[10]
  IC50: > 100000 nM
[11]
  IC50: > 100000 nM
Homo sapiens [12]
  fold change (FC): 2.17
Homo sapiens [13]
  fold change (FC): 8.41
Homo sapiens [14]
  fold change (FC): 19.1
HCT-116 [7]
  GI50: 1340 nM
Mus musculus [15]
  fold change (FC): 4
Mus musculus [16]
  fold change (FC): 2.5
Mus musculus [17]
  fold change (FC): 1.2
HCT-116 [18]
  T/C: 54%
Mus musculus [19]
  Activity: < 5%
[6]
  efflux ratio: 25

## O=C(c1c[nH]c(=O)c(-c2cccc(Cl)c2)c1)N1CCN(C(=O)c2ccc(Cl)cc2)C(c2ccc(Cl)cc2)C1 (configuration not stated)
[1]
  IC50: 290 nM

## O=C(c1c[nH]c(=O)c(-c2ccc(Cl)cc2)c1)N1CCN(C(=O)c2ccc(Cl)cc2)C(c2ccc(Cl)cc2)C1 (configuration not stated)
[1]
  IC50: 1100 nM

## O=C(c1c[nH]c(=O)c(-c2ccccc2Cl)c1)N1CCN(C(=O)c2ccc(Cl)cc2)C(c2ccc(Cl)cc2)C1 (configuration not stated)
[1]
  IC50: 420 nM

## O=C(c1c[nH]c(=O)c(-c2cccc(C(F)(F)F)c2)c1)N1CCN(C(=O)c2ccc(Cl)cc2)C(c2ccc(Cl)cc2)C1 (configuration not stated)
[1]
  IC50: 700 nM

## O=C(c1c[nH]c(=O)c2ccccc12)N1CCN(C(=O)c2ccc(Cl)cc2)C(c2ccc(Cl)cc2)C1 (configuration not stated)
[1]
  IC50: 1300 nM
